Reference: ChEMBL document CHEMBL5370635, “Structure-Based Design and Synthesis of Potent and Selective KRAS G12D Inhibitors” (ACS Med Chem Lett, 2023)

What was measured:
GTPase KRas [1] = target: T1, GTPase KRas (Homo sapiens, UniProt P01116, G12D); assay: Inhibition of GDP-bound biotinylated-KRAS G12D mutant (1 to 169 residues) (unknown origin) assessed as suppression of SOS1-mediated nucleotide exchange by measuring reduction in KRAS G12D mutant-RAF RBD complex formation preincubated for 60 mins followed by SOS1 addition and further incubated for 60 mins and subsequent addition of KRAS G12D mutant-RAF RBD mixture measured after 30 to 60 mins by FRET assay
[2] = test system: GTPase KRas (Homo sapiens), P01116 [G12D]; assay: Thermal stabilization of GDP-bound KRAS G12D mutant (1 to 169 residues) (unknown origin) assessed as melting temperature incubated for 1 hrs by differential scanning fluorimetry assay
GTPase KRas [3] = target: T2, GTPase KRas (Homo sapiens, UniProt P01116); assay: Inhibition of wild-type GDP-bound biotinylated-KRAS (unknown origin) assessed as suppression of SOS1-mediated nucleotide exchange by measuring reduction in KRAS-RAF RBD complex formation preincubated for 60 mins followed by SOS1 addition and further incubated for 60 mins and subsequent addition of KRAS-RAF RBD mixture measured after 30 to 60 mins by FRET assay
GTPase KRas [4] = target: T1, GTPase KRas; assay: Inhibition of KRAS G12D mutant in human ASPC1 cells assessed as reduction in ERK phosphorylation measured after 4 hrs by HTRF assay; format: cell-based
GTPase KRas [5] = target: T2, GTPase KRas; assay: Thermal stabilization of wild-type GDP-bound KRAS (1 to 169 residues) (unknown origin) assessed as melting temperature incubated for 1 hrs by differential scanning fluorimetry assay
[6] = Antiproliferative activity against human GP2d cells assessed as reduction in cell viability measured after 5 days by Cell-Titer Glo assay; format: functional, cell-based; details: 120 h
[7] = Antiproliferative activity against RAS initiative G12D cells assessed as reduction in cell viability after 5 days of treatment by Cell-Titer Glo assay; format: functional, cell-based; details: Homo sapiens, 120 h
[8] = Selectivity ratio of IC50 for RAS initiative wild-type cells to IC50 for RAS initiative G12D cells; format: functional
SK-LU-1 = assay: Antiproliferative activity against human SK-LU-1 cells assessed as reduction in cell viability measured after 5 days by Cell-Titer Glo assay; format: functional, cell-based; details: SK-LU-1, 120 h
[9] = Antiproliferative activity against human SNU-1033 cells assessed as reduction in cell viability measured after 5 days by Cell-Titer Glo assay; format: functional, cell-based; details: SNU-1033, 120 h
LS-513 = assay: Antiproliferative activity against human LS-513 cells assessed as reduction in cell viability measured after 5 days by Cell-Titer Glo assay; format: functional, cell-based; details: LS-513, 120 h
HPAF-II = assay: Antiproliferative activity against human HPAF-II cells assessed as reduction in cell viability measured after 5 days by Cell-Titer Glo assay; format: functional, cell-based; details: 120 h
AGS = assay: Antiproliferative activity against human AGS cells assessed as reduction in cell viability measured after 5 days by Cell-Titer Glo assay; format: functional, cell-based; details: 120 h
[10] = Antiproliferative activity against RAS initiative wild-type cells assessed as reduction in cell viability after 5 days of treatment by Cell-Titer Glo assay; format: functional, cell-based; details: Homo sapiens, 120 h
ASPC1 [11] = assay: Antiproliferative activity against human ASPC1 cells assessed as reduction in cell viability measured after 5 days by Cell-Titer Glo assay; format: functional, cell-based; details: ASPC1, 120 h
How it was run: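 AsPC-1 PDAC cells (KRAS G12D) grown in three-dimensional culture; viability read by Cell-Titer Glo luminescence.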

HPAC = assay: Antiproliferative activity against human HPAC cells assessed as reduction in cell viability measured after 5 days by Cell-Titer Glo assay; format: functional, cell-based; details: 120 h
[12] = Antiproliferative activity against human Panc 04.03 cells assessed as reduction in cell viability measured after 5 days by Cell-Titer Glo assay; format: functional, cell-based; details: Panc 04.03, 120 h
ASPC1 [13] = assay: Antitumor activity against human ASPC1 cells xenografted in mouse assessed as tumor regression at 20 mg/kg bid for 28 days relative to control; format: functional; details: time 28 day
How it was run: (§1)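 Mice bearing AsPC-1 (KRAS G12D pancreatic ductal adenocarcinoma) xenografts were given repeated twice-daily doses of 3, 10 or 20 mg/kg alongside a vehicle control group, with n = 8 per group. Tumor growth inhibition or regression was assessed against vehicle, with body weight also tracked. Group means were reported with SEM, and P values were calculated versus vehicle.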

[14] = Toxicity in human ASPC1 cell xenografted mouse at 3 to 20 mg/kg bid administered for 28 days; format: organism-based; details: in vivo, 672 h, dose 3-20 mg/kg, time 28 day
How it was run: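 Mice bearing AsPC-1 KRAS G12D PDAC xenografts dosed BID at 3, 10 or 20 mg/kg alongside a vehicle control group. Body weight change tracked over the treatment period together with tumour growth. Group means, n = 8, with SEM.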

ASPC1 [15] = assay: Antitumor activity against human ASPC1 cells xenografted in mouse assessed as inhibition of tumor growth at 3 mg/kg bid for 28 days relative to control; format: functional; details: ASPC1, 672 h, time 28 day, read-out: TGI; how it was run: as §1
ASPC1 [16] = assay: Antitumor activity against human ASPC1 cells xenografted in mouse assessed as inhibition of tumor growth at 10 mg/kg bid for 28 days relative to control; format: functional; details: ASPC1, 672 h, time 28 day, read-out: TGI; how it was run: as §1
Homo sapiens = organism: Homo sapiens; assay: Selectivity ratio of IC50 for wild-type GDP-bound biotinylated-KRAS (unknown origin) to IC50 for GDP-bound biotinylated-KRAS G12D mutant (1 to 169 residues) (unknown origin)
ASPC1 [17] = assay: Antitumor activity against human ASPC1 cells xenografted in mouse assessed as inhibition of tumor growth at 20 mg/kg bid for 28 days relative to control; format: functional; set-up: scale not given: the % may be the effect or the level left; details: time 28 day; how it was run: as §1

Structure (SMILES)	IC50 (GTPase KRas [1])	ΔTm [2]	IC50 (GTPase KRas [3])	IC50 (GTPase KRas [4])	ΔTm (GTPase KRas [5])	other results
CN1CCC[C@H]1COc1nc(N2C[C@H]3CC[C@@H](C2)N3)c2cc(Cl)c(-c3ccc(F)c4sc(N)c(C#N)c34)c(F)c2n1	1.3 nM	17.1 °C	17 nM	138 nM	10.3 °C	–
Nc1cc2ccccc2c(-c2c(Cl)cc3c(N4C[C@H]5CC[C@@H](C4)N5)nc(OC[C@@]45CCCN4C[C@H](F)C5)nc3c2F)n1	12.8 nM	4.3 °C	> 1000 nM	2970 nM	0.8 °C	–
N#Cc1c(N)sc2c(F)ccc(-c3c(Cl)cc4c(N5C[C@H]6CC[C@@H](C5)N6)nc(OCC5(CN6CC[C@@H](F)C6)CC5)nc4c3F)c12	1 nM	17.8 °C	9.2 nM	30 nM	12 °C	–
Nc1nc2c(-c3c(Cl)cc4c(N5C[C@H]6CC[C@@H](C5)N6)nc(OC[C@@]56CCCN5C[C@H](F)C6)nc4c3F)ccc(F)c2s1	3.8 nM	14.7 °C	39.6 nM	149 nM	7.2 °C	–
N#Cc1c(N)sc2c(F)ccc(-c3c(Cl)cc4c(N5C[C@H]6CC[C@@H](C5)N6)nc(OC[C@@]56CCCN5C[C@H](F)C6)nc4c3F)c12	0.98 nM	20.2 °C	4.2 nM	4.3 nM	13.4 °C	IC50 [6]: 0.2 nM; IC50 [7]: 33.4 nM; Ratio IC50 [8]: >100; IC50 (SK-LU-1): 1.4 nM; IC50 [9]: 1890 nM; IC50 (LS-513): 7.5 nM; IC50 (HPAF-II): 14.2 nM; IC50 (AGS): 1.2 nM; IC50 [10]: 3440 nM; IC50 (ASPC1 [11]): 15.1 nM; IC50 (HPAC): 3.4 nM; IC50 [12]: 58.6 nM
N#Cc1c(N)sc2c(F)ccc(-c3c(C(F)(F)F)cc4c(N5C[C@H]6CC[C@@H](C5)N6)nc(OC[C@@]56CCCN5C[C@H](F)C6)nc4c3F)c12	0.86 nM	20.8 °C	3.9 nM	2.1 nM	8.3 °C	Activity (ASPC1 [13]): 54%; IC50 [6]: 0.2 nM; IC50 [7]: 5.8 nM; Activity [14]: Non-Toxic; Ratio IC50 [8]: >100; IC50 (SK-LU-1): 0.5 nM; IC50 [9]: 623 nM; IC50 (LS-513): 2 nM; IC50 (HPAF-II): 7.2 nM; IC50 (AGS): 0.7 nM; IC50 [10]: 978 nM; inhibition in vivo at 3 mg/kg (ASPC1 [15]): 51%; IC50 (ASPC1 [11]): 3.5 nM; IC50 (HPAC): 1.8 nM; inhibition in vivo at 10 mg/kg (ASPC1 [16]): 77%; IC50 [12]: 10.6 nM
Cc1cc(N)nc(-c2c(Cl)cc3c(N4CCNC[C@@H]4C)nc(OC[C@@H]4CCCN4C)nc3c2F)c1C(F)(F)F	76.9 nM	2.6 °C	> 1000 nM	> 10000 nM	1.4 °C	–
Nc1cc2cccc(F)c2c(-c2c(Cl)cc3c(N4C[C@H]5CC[C@@H](C4)N5)nc(OC[C@@]45CCCN4C[C@H](F)C5)nc3c2F)n1	6 nM	7.4 °C	> 1000 nM	1030 nM	2.2 °C	–
N#Cc1c(N)sc2c(F)ccc(-c3cc4nc(OC[C@@]56CCCN5C[C@H](F)C6)nc(N5C[C@H]6CC[C@@H](C5)N6)c4cc3Cl)c12	1.5 nM	16 °C	11.6 nM	42.9 nM	9.4 °C	–
N#Cc1c(N)sc2c(F)ccc(-c3c(Cl)cc4c(N5C[C@H]6CC[C@@H](C5)N6)ncnc4c3F)c12	5.32 nM	7.4 °C	> 1000 nM	1080 nM	3.7 °C	Ratio IC50 (Homo sapiens): 188
Cc1cc(N)nc(-c2c(Cl)cc3c(N4C[C@H]5CC[C@@H](C4)N5)nc(OCC45CCCN4CCC5)nc3c2F)c1C(F)(F)F	2.1 nM	10.9 °C	214 nM	928 nM	4.6 °C	–
C#Cc1c(F)ccc2cc(O)cc(-c3ncc4c(N5C[C@H]6CC[C@@H](C5)N6)nc(OC[C@@]56CCCN5C[C@H](F)C6)nc4c3F)c12 [MRTX-1133]	–	–	–	–	–	Activity (ASPC1 [17]): 94%; IC50 [6]: 0.4 nM; IC50 [7]: 16.4 nM; Activity [14]: Non-Toxic; Ratio IC50 [8]: >100; IC50 (SK-LU-1): 2.7 nM; IC50 [9]: 4980 nM; IC50 (LS-513): 8.1 nM; IC50 (HPAF-II): 14.9 nM; IC50 (AGS): 3.2 nM; IC50 [10]: 6470 nM; inhibition in vivo at 3 mg/kg (ASPC1 [15]): 61%; IC50 (ASPC1 [11]): 11 nM; IC50 (HPAC): 4.2 nM; inhibition in vivo at 10 mg/kg (ASPC1 [16]): 83%; IC50 [12]: 27.6 nM
Cc1cc(N)nc(-c2c(Cl)cc3c(N4C[C@H]5CC[C@@H](C4)N5)nc(OC[C@@]45CCCN4C[C@H](F)C5)nc3c2F)c1C(F)(F)F	2.1 nM	11.7 °C	153 nM	89.9 nM	5.2 °C	–
Cc1cc(N)nc(-c2c(Cl)cc3c(N4C[C@H]5CC[C@@H](C4)N5)nc(OC[C@@H]4CCCN4C)nc3c2F)c1C(F)(F)F	3.5 nM	7.3 °C	> 1000 nM	941 nM	1.9 °C	Ratio IC50 (Homo sapiens): > 286
